For data set [1], the system named is Staphylococcus aureus. Description: Inhibition of biofilm formation in methicillin-resistant Staphylococcus aureus BAA 44 at 150 uM after 24 hrs by crystal violet staining-based assay relative to control. The data set is classed as functional. The settings on record: BAA 44, 24 h. The gist of the method:
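Static biofilm development in MRSA, read out by crystal violet staining against an untreated control. Initial screen at 150 μM. Inhibitors then went to dose-response, with IC50 taken as the concentration giving 50% inhibition of biofilm growth. Induction was judged at 50 μM: under 50% induction counted as "inducer", over 50% as "strong inducer".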

The test system of data set [2] is Escherichia coli. Description: Antimicrobial activity against Escherichia coli K-12 ER2718 assessed as effect on planktonic growth at IC50 after 2 to 24 hrs. The data set is classed as organism-based.
Data set [3] concerns Acinetobacter baumannii. Briefly: Inhibition of biofilm formation in Acinetobacter baumannii 19606 at 150 uM after 24 hrs by crystal violet staining-based assay relative to control. Type of data set: functional. The settings on record: ATCC 19606 = CIP 70.34 = JCM 6841, 24 h.
In data set [4] the test system is Acinetobacter baumannii. Description: Antimicrobial activity against Acinetobacter baumannii 19606 assessed as effect on planktonic growth at IC50 after 2 to 24 hrs by colony count method. On the set-up: species or system ATCC 19606.
In data set [5] the test system is Escherichia coli. Briefly: Inhibition of biofilm formation in Escherichia coli K-12 ER2718 at 150 uM after 24 hrs by crystal violet staining-based assay relative to control. The following applies: K-12 ER2718, 24 h. Type of data set: functional.
For data set [6], the system named is Staphylococcus aureus. Briefly: Antimicrobial activity against methicillin-resistant Staphylococcus aureus BAA 44 assessed as effect on planktonic growth at IC50 after 2 to 24 hrs. The data set is classed as organism-based. The settings on record: in vivo.
In data set [7] the test system is Staphylococcus aureus. Description: Antimicrobial activity against methicillin-resistant Staphylococcus aureus BAA 44 assessed as effect on planktonic growth at IC50 after 2 to 24 hrs by colony count method. Type of data set: organism-based. The following applies: in vivo.
The subject of data set [8] is Staphylococcus aureus. Briefly: Antimicrobial activity against Staphylococcus aureus 29213 assessed as effect on planktonic growth at PC25 after 2 to 24 hrs by colony count method. The following applies: in vivo. The data set is classed as organism-based.
Data set [9] concerns Staphylococcus aureus. Description: Antimicrobial activity against Staphylococcus aureus 29213 assessed as effect on planktonic growth at PC75 after 2 to 24 hrs. The data set is classed as organism-based. The following applies: in vivo.
Data set [10] relates to Staphylococcus aureus. Description: Antimicrobial activity against Staphylococcus aureus 29213 assessed as effect on planktonic growth at IC50 after 2 to 24 hrs by colony count method. The data set is classed as organism-based. The settings on record: in vivo.
For data set [11], the system named is Escherichia coli. Briefly: Antimicrobial activity against Escherichia coli K-12 ER2718 assessed as effect on planktonic growth at IC50 after 2 to 24 hrs by colony count method. Type of data set: organism-based.
The subject of data set [12] is Staphylococcus aureus. Description: Antimicrobial activity against Staphylococcus aureus 29213 assessed as effect on planktonic growth at 50 uM after 2 to 24 hrs. Type of data set: organism-based. A digest of the protocol: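 Growth curve analysis of planktonic bacteria with each biofilm inducer at 50 μM, used to assess toxicity.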
Data set [13] has as its system Staphylococcus aureus. Description: Antimicrobial activity against Staphylococcus aureus 29213 assessed as effect on planktonic growth at PC25 after 2 to 24 hrs. The data set is classed as organism-based. The settings on record: in vivo.
Data set [14] relates to Staphylococcus aureus. Description: Antimicrobial activity against Staphylococcus aureus 29213 assessed as effect on planktonic growth at IC50 after 2 to 24 hrs. Type of data set: organism-based. The settings on record: in vivo.
In data set [15] the test system is Staphylococcus aureus. Description: Induction of biofilm formation in Staphylococcus aureus 29213 at 50 uM after 24 hrs by crystal violet staining-based assay relative to control. The data set is classed as functional. The gist of the method:
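Static biofilm assay with compounds at 50 μM and crystal violet read-out, relative to an untreated control. Compounds increasing biofilm by less than 50% were called inducers, and by more than 50% strong inducers.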

Data set [16] has as its system Staphylococcus aureus. Description: Antimicrobial activity against Staphylococcus aureus 29213 assessed as effect on planktonic growth at PC50 after 2 to 24 hrs by colony count method. Type of data set: organism-based. The settings on record: in vivo.
Data set [17] has as its system Staphylococcus aureus. Description: Antimicrobial activity against Staphylococcus aureus 29213 assessed as effect on planktonic growth at PC50 after 2 to 24 hrs. The data set is classed as organism-based. The following applies: in vivo.
The test system of data set [18] is Acinetobacter baumannii. Description: Antimicrobial activity against Acinetobacter baumannii 19606 assessed as effect on planktonic growth at IC50 after 2 to 24 hrs. On the set-up: species or system ATCC 19606.
Data set [19] deals with Staphylococcus aureus. Briefly: Antimicrobial activity against Staphylococcus aureus 29213 assessed as effect on planktonic growth at PC75 after 2 to 24 hrs by colony count method. Type of data set: organism-based. The following applies: in vivo.

Bounds are passed on as bounds.

On to `O=C(NCCn1cc(Cc2csc3ccccc23)nn1)c1ccccc1F`, for which the inhibition at 150 µM in [1], in data set [3] and in [5] was below 5% in each case. In addition, the Activity entry in [2], in [4], in data set [6], in data set [7], in data set [8] and in data set [9] was “Non-toxic” throughout. Besides, the Activity result in data set [10] is listed as “Non-toxic”; in data set [11], “Non-toxic”; in data set [12], “Non-toxic”; in [13] it was “Non-toxic”; in [14], “Non-toxic”; in data set [15], above 50%. For the same compound, the Activity result in [16], in data set [17], in data set [18] and in data set [19] was “Non-toxic” each time.
On to `O=C(NCCn1cc(Cc2c[nH]c3ccccc23)nn1)c1ccccc1F`, for which the inhibition (as a rule, the change of the read-out against control, counted positive when it falls) at 150 µM in data set [1] was 35%; in data set [3] it was 15%; in data set [5], below 5%. For the same compound, the Activity entry in data set [2], in data set [4], in data set [6], in [7], in [8] and in data set [9] was “Non-toxic” throughout. Besides, the Activity entry is recorded as “Non-toxic” in data set [10]; “Non-toxic” in data set [11]; “Non-toxic” in data set [12]; “Non-toxic” in [13]; “Non-toxic” in data set [14]; below 50% in data set [15]. Also, the Activity result in data set [16], in [17], in data set [18] and in [19] was “Non-toxic” throughout.

For the origin of these results see ChEMBL document CHEMBL3217512, “Indole/triazole conjugates are selective inhibitors and inducers of bacterial biofilms” (Medchemcomm, 2013).
